# Measured values: ChEMBL document CHEMBL1156919, “Synthesis and induction of apoptosis signaling pathway of ent-kaurane derivatives” (Bioorg Med Chem, 2010)
# Calls of active or inactive are those of the source. The rule behind the calls is not given here.
# What was measured:
# [1] = system: RAW264.7; assay: Cytotoxicity against mouse RAW264.7 cells assessed as reduction in cell viability after 24 hrs by MTT assay; assay type: functional, cell-based; details: RAW264.7, 24 h
# Procedure, shortened: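 RAW 264.7 mouse macrophage line kept in RPMI 1640 with 10% FBS, L-glutamine and antibiotics. Treated with 1–100 μM for 24 h, then MTT at 37 °C for 4 h. Formazan taken up in DMSO and read at 540 nm. Triplicate, at least three independent experiments. IC50 is the concentration giving 50% loss of viability relative to untreated cells.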
# [2] = system: HeLa; assay: Cytotoxicity against human HeLa cells assessed as reduction in cell viability after 24 hrs by MTT assay; assay type: functional, cell-based
# Procedure, shortened: (§1)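 Cancer cells kept in DMEM with 10% FBS, L-glutamine and antibiotics. Exposed to 1–100 μM for 24 h, then MTT at 37 °C for 4 h. Formazan dissolved in DMSO and read at 540 nm. Triplicate wells, at least three independent experiments. Viability reduction expressed against untreated cultures. IC50 is the concentration giving 50% loss of viability.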
# [3] = system: HepG2; assay: Cytotoxicity against human HepG2 cells assessed as reduction in cell viability after 24 hrs by MTT assay; assay type: functional, cell-based; details: HepG2, 24 h; procedure, shortened: as §1
# [4] = system: HT-29; assay: Cytotoxicity against human HT-29 cells assessed as reduction in cell viability after 24 hrs by MTT assay; assay type: functional, cell-based; details: HT-29, 24 h; procedure, shortened: as §1
# [5] = Toxicity in thioglycolate-induced mouse peritoneal macrophages assessed as reduction in cell viability after 24 hrs by MTT assay; assay type: cell-based; details: peritoneal macrophage cell
# Procedure, shortened: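 Primary peritoneal macrophages from thioglycolate-injected mice exposed to a range of concentrations for 24 h. Viability read by MTT at 37 °C for 4 h, formazan dissolved in DMSO, absorbance at 540 nm. Three independent experiments in duplicate, means ± SD.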
# [6] = Toxicity in thioglycolate-induced mouse peritoneal macrophages assessed as induction of apoptosis after 24 hrs by flow cytometry; assay type: cell-based; details: peritoneal macrophage cell
# Procedure, shortened: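 Peritoneal macrophages collected from thioglycolate-injected mice and treated across a concentration range for 24 h. Stained with PI and analysed by flow cytometry for apoptotic percentage. Means ± SD of three independent experiments done in duplicate.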
# [7] = system: RAW264.7; assay: Induction of apoptosis in mouse RAW264.7 cells at 1 to 25 uM after 24 hrs by flow cytometry; assay type: functional, cell-based
# Procedure, shortened: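 RAW 264.7 cells exposed to 1–25 μM for 24 h. Stained with 0.005% (w/v) propidium iodide and analysed at once by flow cytometry. Apoptotic and necrotic fractions taken from a forward scatter versus PI fluorescence dot plot. Means ± SD of three independent experiments in triplicate.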
# [8] = system: RAW264.7; assay: Induction of apoptosis in mouse RAW264.7 cells assessed as caspase 8 activation at 5 uM after 24 hrs by fluorimetry; assay type: functional, cell-based
# Procedure, shortened: (§2)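 RAW cells treated with 5 μM for 24 h, with or without 40 μM z-VAD. Caspase activity read fluorimetrically in cytosolic extracts. Substrates: Ac-DEVD-AMC for caspase-3, Ac-IETD-AFC for caspase-8, Ac-LEHD-AFC for caspase-9. Means ± SD of three independent experiments run in triplicate.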
# [9] = system: RAW264.7; assay: Induction of apoptosis in mouse RAW264.7 cells assessed as caspase 9 activation at 5 uM after 24 hrs by fluorimetry; assay type: functional, cell-based; procedure, shortened: as §2
# [10] = system: RAW264.7; assay: Induction of apoptosis in mouse RAW264.7 cells assessed as caspase 3 activation at 5 uM after 24 hrs by fluorimetry; assay type: functional, cell-based; procedure, shortened: as §2
# [11] = system: RAW264.7; assay: Induction of apoptosis in mouse RAW264.7 cells assessed as caspase 8 activation at 5 uM in presence of 40 uM caspase inhibitor z-VAD after 24 hrs by fluorimetric assay; assay type: functional, cell-based; procedure, shortened: as §2
# [12] = system: RAW264.7; assay: Induction of apoptosis in mouse RAW264.7 cells assessed as caspase 9 activation at 5 uM in presence of 40 uM caspase inhibitor z-VAD after 24 hrs by fluorimetric assay; assay type: functional, cell-based; procedure, shortened: as §2
# [13] = system: RAW264.7; assay: Induction of apoptosis in mouse RAW264.7 cells assessed as caspase 3 activation at 5 uM in presence of 40 uM caspase inhibitor z-VAD after 24 hrs by fluorimetric assay; assay type: functional, cell-based; procedure, shortened: as §2
# [14] = system: RAW264.7; assay: Induction of apoptosis in mouse RAW264.7 cells at 5 uM in presence of 40 uM caspase inhibitor z-VAD after 24 hrs by flow cytometry; assay type: functional, cell-based
# Procedure, shortened: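 RAW 264.7 cells given 5 μM for 24 h, with or without 40 μM z-VAD. Stained with 0.005% (w/v) PI and analysed by flow cytometry. Apoptotic percentage taken from a forward scatter versus PI fluorescence dot plot. Three independent experiments in triplicate, means ± SD.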
# [15] = system: RAW264.7; assay: Increase in p53 protein expression in mouse RAW264.7 cells at 5 uM by Western blot; assay type: functional, cell-based
# Procedure, shortened: (§3)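 RAW 264.7 cells incubated with 5 μM and sampled at several time points. Cytosolic extracts run on SDS–PAGE (10–15% gels) and blotted to PVDF. Probed for p53, Bax, Bcl-2, Bcl-xl, XIAP, IAP-1 and IAP-2, then HRP secondary and chemiluminescence. β-actin served as loading control. Protein measured by Bio-Rad assay.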
# [16] = system: RAW264.7; assay: Increase in Bax protein expression in mouse RAW264.7 cells at 5 uM by Western blot; assay type: functional, cell-based; procedure, shortened: as §3
# [17] = system: RAW264.7; assay: Decrease in Bcl-2 protein expression in mouse RAW264.7 cells at 5 uM by Western blot; assay type: functional, cell-based; procedure, shortened: as §3
# [18] = system: RAW264.7; assay: Decrease in Bcl-xl protein expression in mouse RAW264.7 cells at 5 uM by Western blot; assay type: functional, cell-based; procedure, shortened: as §3
# [19] = system: RAW264.7; assay: Decrease in IAP protein expression in mouse RAW264.7 cells at 5 uM by Western blot; assay type: functional, cell-based; procedure, shortened: as §3
structure (smiles),measurement,setting,value
C=C1C[C@@]23CC[C@H]4[C@@](C)(CCC[C@@]4(C)C(=O)OCc4ccccc4)[C@@H]2CC[C@@H]1C3 [KAURENOIC ACID BENZYL ESTER],IC50,[1],25 µM
C=C1C(=O)[C@@]23CC[C@@H]4[C@](C)(C(=O)OC)CCC[C@@]4(C)C2=CC[C@@H]1C3,IC50,[1],5 µM
same,IC50,[2],25 µM
same,IC50,[3],> 100 µM
same,IC50,[4],25 µM
same,Activity,[5],Non-toxic
same,Activity,[6],Non-toxic
same,Activity,[7],Active
same,Activity,[8],Active
same,Activity,[9],Active
same,Activity,[10],Active
same,Activity,[11],inactive
same,Activity,[12],inactive
same,Activity,[13],inactive
same,Activity,[14],inactive
same,Activity,[15],Active
same,Activity,[16],Active
same,Activity,[17],Active
same,Activity,[18],Active
same,Activity,[19],Active
COC(=O)[C@]1(C)CCC[C@@]2(C)[C@@H]3CC[C@@H]4C[C@@]3(CC[C@@H]21)C[C@@]4(C)O,IC50,[1],25 µM
C=C1[C@@H]2CC=C3[C@@](CC[C@@H]4[C@](C)(C(=O)OC)CCC[C@@]34C)(C2)[C@H]1OC(C)=O,IC50,[1],35 µM
C=C1C[C@@]23CC[C@@H]4[C@](C)(CO)CCC[C@@]4(C)[C@@H]2CC[C@@H]1C3,IC50,[1],> 100 µM
C=C1[C@@H]2CC=C3[C@@](CC[C@@H]4[C@](C)(C(=O)OC)CCC[C@@]34C)(C2)[C@H]1O,IC50,[1],> 100 µM
COC(=O)[C@]1(C)CCC[C@@]2(C)[C@@H]3CC[C@@H]4C[C@]3(C=C4C)CC[C@@H]21,IC50,[1],100 µM
C=C1C(=O)[C@@]23CC[C@H]4[C@@](C)(CCC[C@@]4(C)C(=O)O)[C@@H]2CC[C@@H]1C3,IC50,[1],35 µM
C=C1[C@@H]2CC[C@H]3[C@]4(C)CCC[C@@](C)(C(=O)OC)[C@H]4CC[C@]3(C2)[C@H]1OC(C)=O,IC50,[1],25 µM
C=C1C[C@@]23CC[C@@H]4[C@](C)(CO)CCC[C@@]4(C)C2=CC[C@@H]1C3,IC50,[1],35 µM
COC(=O)[C@]1(C)CCC[C@@]2(C)[C@@H]3CC[C@@H]4C[C@@]3(CC[C@@H]21)C[C@@]4(C)OC,IC50,[1],> 100 µM
COC(=O)[C@]1(C)CCC[C@@]2(C)[C@@H]3CC[C@@H]4C[C@@]3(CC[C@@H]21)C[C@H]4C=O,IC50,[1],> 100 µM
COC(=O)[C@]1(C)CCC[C@@]2(C)C3=CC[C@@H]4C[C@@]3(CC[C@H]12)C[C@]4(O)CO,IC50,[1],25 µM
C=C1C[C@@]23CC[C@H]4[C@@](C)(CCC[C@@]4(C)C(=O)OC)[C@@H]2CC[C@@H]1C3 [KAURENOIC ACID METHYL ESTER],IC50,[1],75 µM
COC(=O)[C@]1(C)CCCC2(C)[C@@H]3CC[C@@H]4C[C@@]3(CC[C@@H]21)C[C@@]41CO1 (stereo not given in full),IC50,[1],> 100 µM
C=C1C[C@@]23CC[C@H]4[C@@](C)(CCC[C@@]4(C)C(=O)O)[C@@H]2CC[C@@H]1C3 [KAURENOIC ACID],IC50,[1],> 100 µM
COC(=O)[C@]1(C)CCC[C@@]2(C)C3=CC[C@@H]4C[C@]3(C=C4C=O)CC[C@H]12,IC50,[1],5 µM
same,IC50,[2],10 µM
same,IC50,[3],25 µM
same,IC50,[4],40 µM
same,Activity,[5],Toxic
same,Activity,[6],Toxic
same,Activity,[7],Active
same,Activity,[9],Active
same,Activity,[10],Active
same,Activity,[11],inactive
same,Activity,[12],inactive
same,Activity,[13],inactive
same,Activity,[14],inactive
same,Activity,[15],Active
same,Activity,[16],Active
same,Activity,[17],Active
same,Activity,[18],Active
same,Activity,[19],Active
COC(=O)[C@]1(C)CCC[C@@]2(C)[C@@H]3CC[C@@H]4C[C@@]3(CC[C@@H]21)C[C@H]4C [DIHYDRO KAURENOIC ACID METHYL ESTER],IC50,[1],75 µM
C=C1[C@H]2CC3=C([C@H](C2)[C@@H]1O)[C@]1(C)CCC[C@@](C)(C(=O)OC)[C@H]1CC3,IC50,[1],5 µM
same,IC50,[2],> 100 µM
same,IC50,[3],> 100 µM
same,IC50,[4],> 100 µM
same,Activity,[5],Non-toxic
same,Activity,[6],Non-toxic
same,Activity,[7],Active
same,Activity,[8],Active
same,Activity,[9],Active
same,Activity,[10],Active
same,Activity,[11],inactive
same,Activity,[12],inactive
same,Activity,[13],inactive
same,Activity,[14],inactive
same,Activity,[15],Active
same,Activity,[16],Active
same,Activity,[17],Active
same,Activity,[18],Active
same,Activity,[19],Active
C=C1[C@@H]2CC[C@H]3[C@]4(C)CCC[C@@](C)(C(=O)OC)[C@H]4CC[C@]3(C2)[C@H]1O,IC50,[1],> 100 µM
COC(=O)[C@]1(C)CCC[C@@]2(C)[C@@H]3CC[C@@H]4C[C@@]3(CC[C@@H]21)C[C@H]4/C=N/O,IC50,[1],35 µM
C=C1C[C@@]23CC[C@@H]4[C@](C)(C(=O)OCc5ccccc5)CCC[C@@]4(C)C2=CC[C@@H]1C3 [GRANDIFLORENIC ACID BENZYL ESTER],IC50,[1],65 µM
COC(=O)[C@]1(C)CCCC2(C)[C@@H]3CC[C@@H]4C[C@@]3(CC[C@@H]21)C[C@]41CO1 (stereo not given in full),IC50,[1],> 100 µM
COC(=O)[C@]1(C)CCC[C@@]2(C)[C@@H]3CC[C@@H]4C[C@@]3(CC[C@@H]21)C[C@@]4(C)Cl,IC50,[1],> 100 µM
C=C1C[C@@]23CC[C@@H]4[C@](C)(C(=O)OC)CCC[C@@]4(C)C2=CC[C@@H]1C3 [GRANDIFLORENIC ACID METHYL ESTER],IC50,[1],35 µM
C=C1[C@@H]2CC[C@H]3[C@]4(C)CCC[C@@](C)(C(=O)O)[C@H]4CC[C@]3(C2)[C@H]1OC(C)=O,IC50,[1],25 µM
COC(=O)[C@]1(C)CCC[C@@]2(C)[C@@H]3CC[C@@H]4C[C@]3(C=C4C=O)CC[C@@H]21,IC50,[1],25 µM
C=C1[C@@H]2CC[C@H]3[C@]4(C)CCC[C@@](C)(C(=O)O)[C@H]4CC[C@]3(C2)[C@H]1O,IC50,[1],> 100 µM
COC(=O)[C@]1(C)CCC[C@@]2(C)[C@@H]3CC[C@@H]4C[C@@]3(CC[C@@H]21)C(=O)[C@H]4CCc1ccccc1,IC50,[1],> 100 µM
COC(=O)[C@]1(C)CCC[C@@]2(C)[C@@H]3CC[C@@H]4C[C@@]3(CC[C@@H]21)C[C@]4(O)CO,IC50,[1],10 µM
C=C1C[C@@]23CC[C@@H]4[C@](C)(C(=O)O)CCC[C@@]4(C)C2=CC[C@@H]1C3 [GRANDIFLORENIC ACID],IC50,[1],15 µM
COC(=O)[C@]1(C)CCC[C@@]2(C)[C@@H]3CC[C@@H]4C[C@@]3(CC[C@@H]21)C(=O)C41CCN=N1 (stereo not given in full),IC50,[1],100 µM
